These results are taken from ChEMBL document CHEMBL3774332, “Synthesis, biological evaluation and molecular modeling of pseudo-peptides based statine as inhibitors for human tissue kallikrein 5” (Eur J Med Chem, 2016).

The structures appear in SMILES notation. Active and inactive are the calls of the source. The rule behind the calls is not given here.

Data set [1] in a line: Solubility in aqueous buffer solution at >1 uM. The class given is physicochemical. The essentials: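 Solubility was tested in the aqueous assay buffer (50 mM Tris–HCl, pH 7.5) before enzymatic assays, at concentrations above 1.0 µM.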
For data set [2], the target named is Kallikrein-7 (Homo sapiens) (UniProt P49862). The experiment in a line: Inhibition of human KLK7 using Abz-KLYSSKQ-EDDnp as substrate at 10 to 100 uM preincubated for 5 mins followed by substrate addition by spectrofluorimetric analysis. Summed up: (§1)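 Residual-activity screen in 50 mM Tris–HCl, pH 7.5. Compound stocks in DMSO:H2O 1:1 were diluted to 10 µM final, and in some runs raised to 100 µM. Inhibitor was incubated with enzyme for 5 min at 37°C. Substrate was then added: Abz-KLRSSKQ-EDDnp for KLK1, KLK5 and KLK6, or Abz-KLYSSKQ-EDDnp for KLK7. Fluorescence was read at ex 320 nm, em 420 nm and compared with an inhibitor-free control.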

In data set [3] the target is Kallikrein-6 (Homo sapiens) (UniProt Q92876). The experiment in a line: Inhibition of human KLK6 using Abz-KLRSSKQ-EDDnp as substrate at 10 to 100 uM preincubated for 5 mins followed by substrate addition by spectrofluorimetric analysis. The essentials: as §1
The target of data set [4] is Kallikrein-5 (Homo sapiens) (UniProt Q9Y337). The experiment in a line: Inhibition of human KLK5 using Abz-KLRSSKQ-EDDnp as substrate at 10 to 100 uM preincubated for 5 mins followed by substrate addition by spectrofluorimetric analysis. Summed up:
as §1

In data set [5] the target is Kallikrein-1 (Homo sapiens) (UniProt P06870). The experiment in a line: Inhibition of human KLK1 using Abz-KLRSSKQ-EDDnp as substrate at 10 to 100 uM preincubated for 5 mins followed by substrate addition by spectrofluorimetric analysis. Summed up: as §1
In data set [6] the target is Kallikrein-7 (Homo sapiens) (UniProt P49862). Description: Inhibition of human KLK7 using Abz-KLYSSKQ-EDDnp as substrate at >1 uM preincubated for 5 mins followed by substrate addition by spectrofluorimetric analysis.
Data set [7] addresses Kallikrein-1 (Homo sapiens) (UniProt P06870). The experiment in a line: Inhibition of human KLK1 using Abz-KLRSSKQ-EDDnp as substrate at >1 uM preincubated for 5 mins followed by substrate addition by spectrofluorimetric analysis.
Data set [8] has as its target Kallikrein-5 (Homo sapiens) (UniProt Q9Y337). The experiment in a line: Inhibition of human KLK5 using Abz-KLRSSKQ-EDDnp as substrate at >1 uM preincubated for 5 mins followed by substrate addition by spectrofluorimetric analysis.
The target of data set [9] is Kallikrein-6 (Homo sapiens) (UniProt Q92876). Description: Inhibition of human KLK6 using Abz-KLRSSKQ-EDDnp as substrate at >1 uM preincubated for 5 mins followed by substrate addition by spectrofluorimetric analysis.
For data set [10], the target named is T1, Kallikrein-5 (Homo sapiens, UniProt Q9Y337).
T1 sequence (Q9Y337 whole entry): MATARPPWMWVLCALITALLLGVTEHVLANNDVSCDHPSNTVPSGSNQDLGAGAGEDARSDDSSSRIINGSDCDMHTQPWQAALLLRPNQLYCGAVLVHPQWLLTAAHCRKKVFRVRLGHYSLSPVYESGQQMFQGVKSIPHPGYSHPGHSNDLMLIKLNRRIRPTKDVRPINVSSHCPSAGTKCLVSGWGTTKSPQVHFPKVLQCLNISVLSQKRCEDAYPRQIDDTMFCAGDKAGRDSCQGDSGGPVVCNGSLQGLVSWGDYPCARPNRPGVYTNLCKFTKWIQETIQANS
Description: Inhibition of human KLK5 using Abz-KLRSSKQ-EDDnp as substrate preincubated for 5 mins followed by substrate addition by spectrofluorimetric analysis. The essentials:
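Assay in 50 mM Tris–HCl, pH 7.5, with 0.02 µg human KLK5 and inhibitor incubated 5 min at 37°C before adding Abz-KLRSSKQ-EDDnp. Fluorescence was read at ex 320 nm, em 420 nm. IC50 came from rates at five or more inhibitor concentrations across 0.01–1.0 µM. Values are means ± SD of three independent experiments.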

Data set [11] has as its target Kallikrein-5 (Homo sapiens) (UniProt Q9Y337). Description: Inhibition of human KLK5 using Abz-KLRSSKQ-EDDnp as substrate at 10 uM preincubated for 5 mins followed by substrate addition by spectrofluorimetric analysis. Summed up: as §1
Data set [12] has as its target Kallikrein-6 (Homo sapiens) (UniProt Q92876). Description: Inhibition of human KLK6 using Abz-KLRSSKQ-EDDnp as substrate at 10 uM preincubated for 5 mins followed by substrate addition by spectrofluorimetric analysis. Summed up:
as §1

Data set [13] addresses T1, Kallikrein-5. Description: Competitive inhibition of human KLK5 using Abz-KLRSSKQ-EDDnp as substrate preincubated for 5 mins followed by substrate addition by Lineweaver-Burk plot analysis. The essentials: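 Human KLK5 (0.02 µg) was preincubated with inhibitor for 5 min at 37°C in 50 mM Tris–HCl, pH 7.5. Reaction was started with FRET substrate Abz-KLRSSKQ-EDDnp and read by fluorescence (ex 320 nm, em 420 nm). Initial rates were measured without inhibitor and at four inhibitor concentrations. Ki was taken as the x-intercept of 1/V0 versus inhibitor concentration at constant substrate. Mode was assigned from Lineweaver–Burk plots.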

Data set [14] concerns the target Kallikrein-7 (Homo sapiens) (UniProt P49862). The experiment in a line: Inhibition of human KLK7 using Abz-KLYSSKQ-EDDnp as substrate at 10 uM preincubated for 5 mins followed by substrate addition by spectrofluorimetric analysis. Summed up: as §1
For data set [15], the target named is Kallikrein-1 (Homo sapiens) (UniProt P06870). Description: Inhibition of human KLK1 using Abz-KLRSSKQ-EDDnp as substrate at 10 uM preincubated for 5 mins followed by substrate addition by spectrofluorimetric analysis. The essentials: as §1

Sequence of Kallikrein-1 (Homo sapiens) (P06870 25-262 limits assumed): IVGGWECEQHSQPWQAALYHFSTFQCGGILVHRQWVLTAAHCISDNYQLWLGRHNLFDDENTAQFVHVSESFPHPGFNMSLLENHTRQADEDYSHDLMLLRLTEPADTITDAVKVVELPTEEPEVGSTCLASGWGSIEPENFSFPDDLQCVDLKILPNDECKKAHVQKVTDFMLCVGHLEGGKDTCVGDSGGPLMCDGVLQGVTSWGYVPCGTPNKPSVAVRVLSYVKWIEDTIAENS
Sequence of Kallikrein-7 (Homo sapiens) (P49862 30-253 limits assumed): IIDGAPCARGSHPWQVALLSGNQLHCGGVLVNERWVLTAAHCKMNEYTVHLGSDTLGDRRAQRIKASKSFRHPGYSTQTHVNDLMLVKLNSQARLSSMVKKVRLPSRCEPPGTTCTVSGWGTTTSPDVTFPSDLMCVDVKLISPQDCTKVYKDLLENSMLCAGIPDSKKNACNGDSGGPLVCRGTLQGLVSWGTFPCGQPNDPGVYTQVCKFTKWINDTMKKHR

Take `CC(C)(C)OC(=O)N[C@@H](Cc1ccccc1)[C@@H](O)CC(=O)N1CCC[C@H]1C(=O)O`: in data set [1], the solubility entry is reported as “soluble”. Besides, the inhibition result in data set [2], in [3], in data set [4] and in data set [5] was “inactive” each time.

As to `CC(C)(C)OC(=O)N[C@@H](Cc1ccccc1)[C@@H](O)CC(=O)N1CCC[C@H]1C(=O)N[C@H]1CO[C@H]2[C@@H]1OC[C@H]2OCc1ccccc1`, the solubility entry in [1] was “Insoluble”. Moreover, the inhibition entry in [6], in data set [7], in [8] and in data set [9] was “inactive” throughout.

For the molecule `CC(C)(C)OC(=O)N[C@@H](Cc1ccccc1)[C@@H](O)CC(=O)N[C@@H](Cc1ccccc1)C(=O)N[C@H]1CO[C@H]2[C@@H]1OC[C@H]2OCc1ccccc1`, the solubility result in data set [1] was “Insoluble”. In addition, the inhibition result in [6], in data set [7], in data set [8] and in [9] was “inactive” in each case.

`COC(=O)[C@@H]1CCCN1C(=O)C[C@H](O)[C@H](Cc1ccccc1)NC(=O)OC(C)(C)C`: at Kallikrein-5 [10], the half-inhibitory concentration (IC50) was determined as 122 nM. Further, in [11], the inhibition entry is “Active”. The solubility entry in data set [1] is on record as “soluble”. The inhibition result in [12], in [14] and in [15] was “inactive” in each case. This molecule displayed a Ki on Kallikrein-5 [13] of 130 nM.

Consider `CC(C)[C@H](NC(=O)C[C@H](O)[C@H](Cc1ccccc1)NC(=O)OC(C)(C)C)C(=O)O`, for which the solubility result in [1] is recorded as “soluble”. In addition, the inhibition result in data set [2], in data set [3], in data set [4] and in data set [5] was “inactive” in each case.

In the case of `CC(C)[C@H](NC(=O)C[C@H](O)[C@H](Cc1ccccc1)NC(=O)OC(C)(C)C)C(=O)N[C@H]1CO[C@H]2[C@@H]1OC[C@H]2OCc1ccccc1`, in [1], the solubility entry is “Insoluble”. Also, the inhibition entry in [6], in [7], in data set [8] and in data set [9] was “inactive” in each case.

`CC(C)(C)OC(=O)N[C@@H](Cc1ccccc1)[C@@H](O)CC(=O)N[C@@H](Cc1ccccc1)C(=O)O`: the solubility result in data set [1] is on record as “soluble”. For the same molecule, the inhibition entry in data set [2], in data set [3], in [4] and in data set [5] was “inactive” each time.

Consider `COC(=O)[C@H](Cc1ccccc1)NC(=O)C[C@H](O)[C@H](Cc1ccccc1)NC(=O)OC(C)(C)C`, for which inhibition at Kallikrein-5 [10] was half-maximal at 112 nM (IC50). Further, the inhibition result in [11] is “Active”. In addition, the solubility result in data set [1] is “soluble”. For the same molecule, the inhibition entry in data set [12], in data set [14] and in data set [15] was “inactive” each time. Moreover, the inhibitory constant (Ki) on Kallikrein-5 [13] was 120 nM.

Take `COC(=O)[C@@H](NC(=O)C[C@H](O)[C@H](Cc1ccccc1)NC(=O)OC(C)(C)C)C(C)C`: at Kallikrein-5 [10], the 50% inhibitory concentration (IC50) is 115 nM. Further, in data set [11], the inhibition entry was “Active”. The solubility entry in [1] is on record as “soluble”. In addition, the inhibition result in [12], in data set [14] and in [15] was “inactive” throughout. Further, on Kallikrein-5 [13], the affinity corresponds to a Ki of 130 nM.
